Laboratory results reported in ChEMBL document CHEMBL1143088, “Non-acidic pyrazole EP1 receptor antagonists with in vivo analgesic efficacy” (Bioorg Med Chem Lett, 2008).

Key:
[1] = Ratio of drug level in brain to blood in Sprague-Dawley rat at […], iv; assay type: ADME, organism-based; set-up: route intravenous
Outline: (§1)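 Male Sprague–Dawley rat given iv infusion over 18 h at 5 mL/kg/h (0.518 mg/kg/h) in 0.9% saline with 2% DMSO, 20% Kleptose. Serial blood samples every 15 min over last hour to confirm steady state; after 18 h blood taken, rat culled, brain homogenized; blood and brain analysed by LC/MS/MS.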

Blood [2] = assay: Drug uptake in FCA-induced hypersensitivity rat blood at 30 mg/kg, po administered with DMSO as vehicle; assay type: ADME, organism-based; set-up: dose 30 mg/kg, route oral; conditions: in vivo, read-out: Drug uptake
Outline: (§2)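 CFA inflammatory pain rats dosed orally at 1, 3, 10 and 30 mg/kg in 2% DMSO and 20% Kleptose water; weight-bearing readout and blood/brain samples taken 1 h post-dose. Blood levels mean of seven rats; brain levels mean of two or three rats; Br:Bl average of three rats.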

Cytochrome P450 2D6 = Cytochrome P450 2D6 (Homo sapiens, UniProt P10635); assay: Inhibition of CYP2D6; assay type: ADME
Cytochrome P450 3A4 = Cytochrome P450 3A4 (Homo sapiens, UniProt P08684); assay: Inhibition of CYP3A4; assay type: ADME
[3] = molecular target: T1, Prostaglandin E2 receptor EP3 subtype (Homo sapiens, UniProt P43115); assay: Antagonist activity at PGE2-EP3 receptor assessed as PGE2-induced intracellular calcium mobilization; assay type: functional, cell-based
T1 sequence (P43115 whole entry): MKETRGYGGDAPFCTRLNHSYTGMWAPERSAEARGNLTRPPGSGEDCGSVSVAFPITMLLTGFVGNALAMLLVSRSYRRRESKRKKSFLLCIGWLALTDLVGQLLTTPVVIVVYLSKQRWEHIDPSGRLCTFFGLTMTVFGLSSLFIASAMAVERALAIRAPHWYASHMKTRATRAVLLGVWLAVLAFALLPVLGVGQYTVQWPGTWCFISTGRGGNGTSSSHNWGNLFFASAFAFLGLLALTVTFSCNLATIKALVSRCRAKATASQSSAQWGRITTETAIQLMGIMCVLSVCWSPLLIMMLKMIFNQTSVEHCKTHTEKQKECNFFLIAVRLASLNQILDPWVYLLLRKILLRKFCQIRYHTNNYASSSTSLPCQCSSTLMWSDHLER

Brain [4] = assay: Drug uptake in FCA-induced hypersensitivity rat brain at 10 mg/kg, po administered with DMSO as vehicle; assay type: ADME, organism-based; set-up: dose 10 mg/kg, route oral; conditions: in vivo, read-out: Drug uptake; outline: as §2
Brain [5] = assay: Drug uptake in FCA-induced hypersensitivity rat brain at 1 mg/kg, po administered with DMSO as vehicle; assay type: ADME, organism-based; set-up: dose 1 mg/kg, route oral; conditions: in vivo, read-out: Drug uptake; outline: as §2
[6] = Clearance in blood in rat at 10 mL/h/kg, iv; assay type: ADME, organism-based; conditions: whole blood
Outline: (§3)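 Male rats (n = 1 per compound) dosed iv at 10 mL/h/kg over 1 h via femoral vein cannula, target 1 mg free compound/kg, formulated at 0.1 mg/mL in 0.9% saline with 2% DMSO and 10–20% Kleptose (some with a molar equivalent NaOH), filtered before dosing.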

Rattus norvegicus = assay: Reversal of FCA-induced hypersensitivity in orally dosed rat assessed as reduction in weight bearing administered with DMSO as vehicle; assay type: functional; conditions: po
Outline: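 The CFA inflammatory pain model used rats dosed orally at 1, 3, 10 and 30 mg/kg in 2% DMSO and 20% Kleptose in water. Weight bearing was the efficacy readout at 1 h post-dose. Blood (seven rats) and brain (two to three rats) were sampled at that time. ED50 was given in mg/kg.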

[7] = Volume of distribution at steady state in rat at 10 mL/h/kg, iv; assay type: ADME, organism-based; conditions: in vivo, read-out: Vdss; outline: as §3
[8] = molecular target: T2, Prostaglandin E2 receptor EP1 subtype (Homo sapiens, UniProt P34995); assay: Displacement of [3H]PGE2 from human PGE2-EP1 receptor expressed in CHO-K1 cells; assay type: cell-based
T2 sequence (P34995 whole entry): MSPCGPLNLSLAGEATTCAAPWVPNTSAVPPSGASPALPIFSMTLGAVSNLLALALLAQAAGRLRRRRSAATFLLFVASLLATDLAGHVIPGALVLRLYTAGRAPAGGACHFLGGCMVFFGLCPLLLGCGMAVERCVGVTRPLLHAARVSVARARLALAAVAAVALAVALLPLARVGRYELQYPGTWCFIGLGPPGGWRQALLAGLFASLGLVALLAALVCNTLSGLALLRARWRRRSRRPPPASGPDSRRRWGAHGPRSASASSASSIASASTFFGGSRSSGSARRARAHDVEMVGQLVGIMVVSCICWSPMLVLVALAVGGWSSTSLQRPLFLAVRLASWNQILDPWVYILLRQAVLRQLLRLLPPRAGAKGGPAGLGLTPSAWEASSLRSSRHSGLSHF

Cytochrome P450 2C9 = Cytochrome P450 2C9 (Homo sapiens, UniProt P11712); assay: Inhibition of CYP2C9; assay type: ADME
[9] = Ratio of drug level in brain to blood in FCA-induced hypersensitivity rat at 3 mg/kg, po administered with DMSO as vehicle; assay type: ADME, organism-based; set-up: dose 3 mg/kg, route oral; outline: as §2
Blood [10] = assay: Drug uptake in FCA-induced hypersensitivity rat blood at 3 mg/kg, po administered with DMSO as vehicle; assay type: ADME, organism-based; set-up: dose 3 mg/kg, route oral; conditions: in vivo, read-out: Drug uptake; outline: as §2
[11] = Drug level in Sprague-Dawley rat brain at steady state at […], iv after 18 hrs; assay type: ADME, organism-based; set-up: route intravenous; conditions: read-out: Drug uptake; outline: as §1
Cytochrome P450 1A2 = molecular target: T3, Cytochrome P450 1A2 (Homo sapiens, UniProt P05177); assay: Inhibition of CYP1A2; assay type: ADME
T3 sequence (P05177 whole entry): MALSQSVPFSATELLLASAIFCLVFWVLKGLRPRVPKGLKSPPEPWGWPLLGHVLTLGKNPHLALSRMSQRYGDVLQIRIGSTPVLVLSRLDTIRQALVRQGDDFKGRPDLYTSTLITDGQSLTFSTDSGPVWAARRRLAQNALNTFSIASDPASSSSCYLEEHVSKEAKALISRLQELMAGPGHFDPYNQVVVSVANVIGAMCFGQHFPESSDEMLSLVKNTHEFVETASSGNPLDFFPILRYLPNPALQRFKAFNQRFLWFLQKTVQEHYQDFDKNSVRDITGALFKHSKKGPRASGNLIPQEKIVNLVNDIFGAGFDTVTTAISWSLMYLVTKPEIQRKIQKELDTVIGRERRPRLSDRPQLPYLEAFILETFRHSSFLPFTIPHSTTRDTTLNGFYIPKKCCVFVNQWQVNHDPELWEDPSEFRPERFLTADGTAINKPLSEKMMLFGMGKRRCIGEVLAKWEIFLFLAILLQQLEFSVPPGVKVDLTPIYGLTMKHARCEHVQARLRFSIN

[12] = molecular target: T2, Prostaglandin E2 receptor EP1 subtype; assay: Antagonist activity at PGE2-EP1 receptor assessed as PGE2-induced response by schild analysis; assay type: functional; conditions: read-out: pA2 (converted)
Brain [13] = assay: Drug uptake in FCA-induced hypersensitivity rat brain at 3 mg/kg, po administered with DMSO as vehicle; assay type: ADME, organism-based; set-up: dose 3 mg/kg, route oral; conditions: in vivo, read-out: Drug uptake; outline: as §2
Cytochrome P450 2C19 = Cytochrome P450 2C19 (Homo sapiens, UniProt P33261); assay: Inhibition of CYP2C19; assay type: ADME
[14] = Ratio of drug level in brain to blood in FCA-induced hypersensitivity rat at 30 mg/kg, po administered with DMSO as vehicle; assay type: ADME, organism-based; set-up: dose 30 mg/kg, route oral; outline: as §2
[15] = Half life in rat at 10 mL/h/kg, iv; assay type: ADME, organism-based; conditions: in vivo; outline: as §3
[16] = Ratio of drug level in brain to blood in FCA-induced hypersensitivity rat at 10 mg/kg, po administered with DMSO as vehicle; assay type: ADME, organism-based; set-up: dose 10 mg/kg, route oral; outline: as §2
Blood [17] = assay: Drug uptake in FCA-induced hypersensitivity rat blood at 10 mg/kg, po administered with DMSO as vehicle; assay type: ADME, organism-based; set-up: dose 10 mg/kg, route oral; conditions: in vivo, read-out: Drug uptake; outline: as §2
[18] = molecular target: T2, Prostaglandin E2 receptor EP1 subtype; assay: Antagonist activity at PGE2-EP1 receptor assessed as PGE2-induced intracellular calcium mobilization; assay type: functional, cell-based
Brain [19] = assay: Drug uptake in FCA-induced hypersensitivity rat brain at 30 mg/kg, po administered with DMSO as vehicle; assay type: ADME, organism-based; set-up: dose 30 mg/kg, route oral; conditions: in vivo, read-out: Drug uptake; outline: as §2
Blood [20] = assay: Drug uptake in FCA-induced hypersensitivity rat blood at 1 mg/kg, po administered with DMSO as vehicle; assay type: ADME, organism-based; set-up: dose 1 mg/kg, route oral; conditions: in vivo, read-out: Drug uptake; outline: as §2
[21] = Clearance at steady state in Sprague-Dawley rat blood at […], iv after 18 hrs; assay type: ADME, organism-based; set-up: route intravenous; conditions: whole blood; outline: as §1
[22] = Ratio of drug level in brain to blood in FCA-induced hypersensitivity rat at 1 mg/kg, po administered with DMSO as vehicle; assay type: ADME, organism-based; set-up: dose 1 mg/kg, route oral; outline: as §2
[23] = Drug level in Sprague-Dawley rat blood at steady state at […], iv after 18 hrs; assay type: ADME, organism-based; set-up: route intravenous; conditions: whole blood, read-out: Drug uptake; outline: as §1
[24] = Distribution coefficient, logD at pH 7.4; assay type: physicochemical; conditions: octanol/water
Outline: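 Distribution coefficient between n-octanol and water buffered to pH 7.4; log10 of ratio of equilibrium concentrations of all species.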

Sequence of Cytochrome P450 2C9 (P11712 whole entry): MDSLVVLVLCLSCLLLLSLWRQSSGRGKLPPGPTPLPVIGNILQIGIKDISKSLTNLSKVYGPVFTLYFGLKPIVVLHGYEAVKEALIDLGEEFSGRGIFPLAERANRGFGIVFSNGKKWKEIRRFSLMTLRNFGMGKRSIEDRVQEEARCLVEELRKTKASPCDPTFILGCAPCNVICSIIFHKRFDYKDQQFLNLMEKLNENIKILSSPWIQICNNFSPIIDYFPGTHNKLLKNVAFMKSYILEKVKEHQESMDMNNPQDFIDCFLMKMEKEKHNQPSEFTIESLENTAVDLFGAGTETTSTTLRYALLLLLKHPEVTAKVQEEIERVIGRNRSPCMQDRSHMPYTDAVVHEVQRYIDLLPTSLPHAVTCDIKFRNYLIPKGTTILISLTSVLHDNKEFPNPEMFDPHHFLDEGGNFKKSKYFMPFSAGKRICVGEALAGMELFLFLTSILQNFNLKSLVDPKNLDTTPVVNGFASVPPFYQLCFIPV
Sequence of Cytochrome P450 2D6 (P10635 whole entry): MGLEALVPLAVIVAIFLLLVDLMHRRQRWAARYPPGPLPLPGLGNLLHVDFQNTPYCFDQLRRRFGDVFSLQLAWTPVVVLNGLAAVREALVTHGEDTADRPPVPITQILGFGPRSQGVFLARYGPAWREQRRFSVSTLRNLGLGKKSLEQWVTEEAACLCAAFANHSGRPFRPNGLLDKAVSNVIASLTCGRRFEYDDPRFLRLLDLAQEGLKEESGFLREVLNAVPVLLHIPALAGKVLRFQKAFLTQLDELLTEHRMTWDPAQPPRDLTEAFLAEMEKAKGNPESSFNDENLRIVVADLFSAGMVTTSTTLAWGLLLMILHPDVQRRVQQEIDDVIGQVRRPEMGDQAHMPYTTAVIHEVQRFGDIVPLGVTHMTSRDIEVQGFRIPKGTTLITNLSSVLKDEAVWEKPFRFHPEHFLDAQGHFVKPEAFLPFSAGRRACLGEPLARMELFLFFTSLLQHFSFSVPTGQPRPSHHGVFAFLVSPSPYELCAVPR
Sequence of Cytochrome P450 3A4 (P08684 whole entry): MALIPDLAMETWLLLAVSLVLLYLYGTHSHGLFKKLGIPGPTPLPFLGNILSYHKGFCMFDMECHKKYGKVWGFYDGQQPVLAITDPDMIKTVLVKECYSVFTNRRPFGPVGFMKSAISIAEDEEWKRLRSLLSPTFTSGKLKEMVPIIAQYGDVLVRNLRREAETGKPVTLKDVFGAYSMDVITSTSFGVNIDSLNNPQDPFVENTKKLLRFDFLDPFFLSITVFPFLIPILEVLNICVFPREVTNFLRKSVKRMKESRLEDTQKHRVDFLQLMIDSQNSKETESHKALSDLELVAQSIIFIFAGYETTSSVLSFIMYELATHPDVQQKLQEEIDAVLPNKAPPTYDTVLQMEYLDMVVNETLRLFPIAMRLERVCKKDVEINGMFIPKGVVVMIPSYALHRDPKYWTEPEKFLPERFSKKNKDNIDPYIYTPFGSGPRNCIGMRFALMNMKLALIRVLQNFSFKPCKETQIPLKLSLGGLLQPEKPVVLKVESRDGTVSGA
Sequence of Cytochrome P450 2C19 (P33261 whole entry): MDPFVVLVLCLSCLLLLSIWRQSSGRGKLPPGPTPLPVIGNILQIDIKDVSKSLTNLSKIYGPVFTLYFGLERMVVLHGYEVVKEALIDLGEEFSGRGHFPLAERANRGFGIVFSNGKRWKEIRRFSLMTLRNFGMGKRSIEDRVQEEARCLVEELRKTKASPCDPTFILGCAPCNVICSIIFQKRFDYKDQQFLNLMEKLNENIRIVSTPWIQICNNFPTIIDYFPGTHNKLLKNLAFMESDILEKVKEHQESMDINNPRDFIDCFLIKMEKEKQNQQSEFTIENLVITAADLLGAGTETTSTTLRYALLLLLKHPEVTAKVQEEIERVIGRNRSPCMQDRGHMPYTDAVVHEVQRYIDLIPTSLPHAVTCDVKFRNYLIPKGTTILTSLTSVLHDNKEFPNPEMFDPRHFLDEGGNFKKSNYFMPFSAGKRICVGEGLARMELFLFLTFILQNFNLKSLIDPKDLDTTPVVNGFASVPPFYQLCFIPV

## Cc1cc(NC(=O)OC(C)(C)C)nn1Cc1cc(Cl)ccc1OCc1ccccc1
[1]
  Kp: 3.44
Blood [2]
  concentration: 299 nM
Cytochrome P450 2D6
  IC50: > 100 µM
Cytochrome P450 3A4
  IC50: > 100 µM
[3]
  Ki: > 10 µM
Brain [4]
  concentration: 781 nM
Brain [5]
  concentration: 106 nM
[6]
  clearance: 42 mL/min/kg
Rattus norvegicus
  ED50: 5.36 mg/kg
[7]
  Vd: 8.6 L/kg
[8]
  IC50: 0.0251 µM
Cytochrome P450 2C9
  IC50: 16 µM
[9]
  Kp: 2.66
Blood [10]
  concentration: 210 nM
[11]
  concentration at 18 h: 1400 nM
Cytochrome P450 1A2
  IC50: > 100 µM
[12]
  Kb: 0.0501 µM
Brain [13]
  concentration: 473 nM
Cytochrome P450 2C19
  IC50: > 100 µM
[14]
  Kp: 2.73
[15]
  half-life: 3 h
[16]
  Kp: 2.26
Blood [17]
  concentration: 302 nM
[18]
  Ki: 0.0158 µM
Brain [19]
  concentration: 836 nM
Blood [20]
  concentration: 57 nM
[21]
  clearance: 54 mL/min/kg
[22]
  Kp: 2.66
[23]
  concentration at 18 h: 408 nM
[24]
  logD: > 3.7
